In general, MIC refers to the smallest concentration in the dilution series that meets the test's criterion for growth inhibition.

Holding throughout (assay): MIC
Format in all cases: cell-based
Details in all cases: broth microdilution, 37 °C, 24 h

For test [1], the system named is A. baumannii ATCC 19606. The procedure, abridged: (§1)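 Strains were kept in TSB with 25% glycerol at −70 °C and grown aerobically on nutrient agar at 37 °C for 24 h. For MIC, test compound was diluted twofold (1–256 µg/mL) and ~10^6 cells/mL were added, followed by 37 °C for 24 h. MIC was read visually as 99% growth inhibition, with gentamycin as control. For MBC, non-turbid wells were plated on Mueller–Hinton agar for 24 h at 37 °C; MBC was the lowest concentration giving no colonies.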

In test [2] the test system is P. aeruginosa ATCC 27853. The procedure, abridged:
as §1

Test [3] deals with S. aureus ATCC 29213. The method in brief:
as §1

Turning to Gentamycin, the MIC in test [1] is 4 µg/mL; in test [2], 2 µg/mL; in test [3], 1 µg/mL.

The values are drawn from PMC12480717 (Scientific Reports, 2025).
